In ChEMBL document CHEMBL5712078, “BRD9 Inhibition, Alone or in Combination with Cytostatic Compounds as a Therapeutic Approach in Rhabdoid Tumors” (Int J Mol Sci, 2017) one finds Activity, IC50 and CI data, which are given here for one compound.

For assay [1], the system named is CHLA-266. In words: Induction of cell cycle arrest in human CHLA-266 cells assessed as accumulation of cells at G1 phase incubated for 72 hrs by flow cytometry analysis. Conditions: dose 5-20 µM. The class given is functional, cell-based. The method in brief: (§1)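 72 h DAPI flow-cytometry cell-cycle assay. Chla266 in IMDM/20% FBS seeded at 30,000 cells/mL; G401 in DMEM/10% FBS at 10,000 cells/mL; 1 mL/well, 37 °C, 5% CO2. Next day the medium was replaced with inhibitor at final 0, 5, 10 or 20 µM. Cells were harvested, PBS-washed, and the G1 percentage was read. n ≥ 3, mean ± SD, one-way ANOVA vs control.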
(A flow cytometer gives signals particle by particle.)

Assay [2] relates to G-401. Briefly: Anti-proliferative activity against human G-401 cells assessed as inhibition cell growth incubated for 72 hrs in presence of doxorubicin by MTT-based Chou-Talalay method. The class given is functional. As to conditions: G-401, 72 h. The method in brief:
(§2)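 Combination MTT assay. I-BRD9 and carboplatin, doxorubicin or vincristine were given together at a fixed 10:1 ratio, with cytostatics 0.0001–10 µM final, added 24 h after seeding. MTT read-out at 570/630 nm after 3 h formazan solubilisation. Combination index from the Chou–Talalay median-effect method: CI <1 synergism, CI >1 antagonism. n ≥3.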

Assay [3] deals with BT-12. In words: Synergistic cytotoxicity against human BT-12 cells assessed as combination index incubated for 72 hrs in presence of vincristine by MTT-based Chou-Talalay method. The class given is functional. The method in brief:
(§3)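 MTT combination assay. BT12 in IMDM/20% FBS at 5000 cells/well; G401 in DMEM/10% FBS. Drugs added 24 h after seeding, with I-BRD9 and cytostatic at a fixed 10:1 ratio (final ranges 0.001–100 µM and 0.0001–10 µM). After 72 h: MTT for 3 h, dissolved in isopropanol/0.04 N HCl, read at 570/630 nm. Technical triplicates, ≥3 independent runs; combination index by Chou–Talalay median-effect analysis.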

In assay [4] the test system is G-401. Briefly: Anti-proliferative activity against human G-401 cells assessed as cell viability incubated for 144 hrs by MTT assay. The class given is functional, cell-based. Conditions: G-401, 144 h. The method in brief: (§4)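 MTT proliferation assay. Cells were seeded at 3000 (BT16, KD, G401) or 5000 (BT12, Chla266) cells per well and drug was added after 24 h, final 0.001–100 µM. Read at 72 or 144 h; 144 h wells got fresh medium and drug on day 3. MTT for 3 h, formazan dissolved in isopropanol/0.04 N HCl, absorbance at 570/630 nm. Technical triplicates, ≥3 independent runs, IC50 derived.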
For orientation: Tetrazolium assays rely on reduction of a dye to a coloured formazan, in cell work by metabolically active cells.

Assay [5] deals with BT-12. In words: Induction of apoptosis in human BT-12 cells assessed as necrotic cells at 20 uM incubated for 72 hrs by flow cytometry analysis (Rvb= 9.1+/-2.8 %). The class given is functional. The method in brief: (§5)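 Annexin V/PI flow assay. G401 at 10,000 cells/mL and BT12 or Chla266 at 30,000 cells/mL were seeded in 12-well plates. Next day medium was replaced with medium holding I-BRD9 or BI-9564 at 0, 5, 10 or 20 µM final for 72 h. Cells were washed in PBS, stained with FITC-Annexin V and propidium iodide for 15 min in the dark at room temperature, then read by flow cytometry. Percentage of dead cells, n ≥3, mean ± SD, one-way ANOVA versus control.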

In assay [6] the test system is BT-12. In words: Induction of cell cycle arrest in human BT-12 cells assessed as accumulation of cells at G1 phase at 20 uM incubated for 72 hrs by flow cytometry analysis (reference value: 69+/-1.9%). The class given is functional. The method in brief: (§6)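 Cell cycle. Seeding and 72 h treatment as for the apoptosis assay, with I-BRD9 or BI-9564 at 0, 5, 10 or 20 µM final. A 100 µL cell suspension was stained with DAPI and read by flow cytometry. Percentage of cells in G1, n ≥3, mean ± SD, one-way ANOVA versus control.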

Assay [7] is described as follows: Anti-proliferative activity against human KD cells assessed as cell viability incubated for 144 hrs by MTT assay. The class given is functional, cell-based. The method in brief:
as §4

Assay [8] concerns BT-12. In words: Induction of apoptosis in human BT-12 cells assessed as necrotic cells at 5 uM incubated for 72 hrs by flow cytometry analysis (reference value: 9.1+/-2.8 %). The class given is functional. The method in brief:
as §5

Assay [9] concerns CHLA-266. Briefly: Induction of cell cycle arrest in human CHLA-266 cells assessed as accumulation of cells at G1 phase at 5 uM incubated for 72 hrs by flow cytometry analysis (reference value: 74.2+/-3.6%). The class given is functional. The method in brief:
as §6

Assay [10] has as its system G-401. In words: Anti-proliferative activity against human G-401 cells assessed as inhibition cell growth incubated for 72 hrs in presence of carboplatin by MTT-based Chou-Talalay method. The class given is functional. Conditions: G-401, 72 h. The method in brief: as §2
For assay [11], the system named is BT-12. Briefly: Anti-proliferative activity against human BT-12 cells assessed as inhibition cell growth incubated for 72 hrs in presence of vincristine by MTT-based Chou-Talalay method. The class given is functional. As to conditions: BT-12, 72 h. The method in brief:
as §2

Assay [12] has as its system BT-12. In words: Anti-proliferative activity against human BT-12 cells assessed as inhibition cell growth incubated for 72 hrs in presence of doxorubicin by MTT-based Chou-Talalay method. The class given is functional. Conditions: BT-12, 72 h. The method in brief: as §2
The test system of assay [13] is CHLA-266. In words: Induction of apoptosis in human CHLA-266 cells assessed as necrotic cells at 5 uM incubated for 72 hrs by flow cytometry analysis (Rvb= 5.0+/-0.3 %).
In assay [14] the test system is CHLA-266. In words: Induction of apoptosis in human CHLA-266 cells assessed as necrotic cells incubated for 72 hrs by flow cytometry analysis. As to conditions: dose 5-20 µM. The class given is functional, cell-based. The method in brief: as §5
The subject of assay [15] is G-401. Briefly: Anti-proliferative activity against human G-401 cells assessed as inhibition cell growth incubated for 72 hrs in presence of vincristine by MTT-based Chou-Talalay method. The class given is functional. As to conditions: G-401, 72 h. The method in brief:
as §2

Assay [16] relates to G-401. Briefly: Synergistic cytotoxicity against human G-401 cells assessed as combination index incubated for 72 hrs in presence of carboplatin by MTT-based Chou-Talalay method. The class given is functional. The method in brief: as §3
For assay [17], the system named is BT-12. Briefly: Synergistic cytotoxicity against human BT-12 cells assessed as combination index incubated for 72 hrs in presence of doxorubicin by MTT-based Chou-Talalay method. The class given is functional. The method in brief:
as §3

The test system of assay [18] is BT-12. In words: Anti-proliferative activity against human BT-12 cells assessed as cell viability incubated for 144 hrs by MTT assay. The class given is functional, cell-based. As to conditions: BT-12, 144 h. The method in brief:
as §4

The test system of assay [19] is G-401. Briefly: Induction of cell cycle arrest in human G-401 cells assessed as accumulation of cells at G1 phase at 20 uM incubated for 72 hrs by flow cytometry analysis (reference value: 51.7+/-2%). The class given is functional. The method in brief:
as §1

The test system of assay [20] is G-401. Briefly: Induction of apoptosis in human G-401 cells assessed as necrotic cells at 5 uM incubated for 72 hrs by flow cytometry analysis (Rvb= 5.7+/-1.9 %). The class given is functional. The method in brief:
as §5

Assay [21] relates to BT-12. In words: Induction of apoptosis in human BT-12 cells assessed as necrotic cells at 10 uM incubated for 72 hrs by flow cytometry analysis (reference value: 9.1+/-2.8 %). The class given is functional. The method in brief: as §5

By IC50 is commonly meant the midpoint of a concentration-inhibition curve.

As to `CCn1cc(-c2cccc(C(F)(F)F)c2)c2sc(C(=N)NC3CCS(=O)(=O)CC3)cc2c1=O`, the Activity entry in assay [1] was “Dose-Dependent Effect”; in [5], 34.6%; in [6], 85.6%; in assay [8] it was 19.9%; in assay [9], 79.5%; in assay [13] it was 7.7%. In addition, the Activity result in assay [14] was “Dose-Dependent Effect”; in assay [19] it was 65.5%; in assay [20], 7.7%; in [21], 17.6%. In addition, the IC50 in assay [2] turned out to be 96 nM; in [4] it was 6.1 µM; in [7], 7.1 µM; in [10] it was 9.1 µM; in assay [11], 16.7 µM; in assay [12] it was 940 nM. Besides, the IC50 amounted to 8 nM in assay [15] and 8.2 µM in assay [18]. In addition, the CI in assay [3] was 96.1; in assay [16] it was 0.37; in [17] it was 0.42.
